Assay [1] addresses T1, E. coli PBP1a (Escherichia coli, UniProt P02918).
T1 sequence (P02918 1-850): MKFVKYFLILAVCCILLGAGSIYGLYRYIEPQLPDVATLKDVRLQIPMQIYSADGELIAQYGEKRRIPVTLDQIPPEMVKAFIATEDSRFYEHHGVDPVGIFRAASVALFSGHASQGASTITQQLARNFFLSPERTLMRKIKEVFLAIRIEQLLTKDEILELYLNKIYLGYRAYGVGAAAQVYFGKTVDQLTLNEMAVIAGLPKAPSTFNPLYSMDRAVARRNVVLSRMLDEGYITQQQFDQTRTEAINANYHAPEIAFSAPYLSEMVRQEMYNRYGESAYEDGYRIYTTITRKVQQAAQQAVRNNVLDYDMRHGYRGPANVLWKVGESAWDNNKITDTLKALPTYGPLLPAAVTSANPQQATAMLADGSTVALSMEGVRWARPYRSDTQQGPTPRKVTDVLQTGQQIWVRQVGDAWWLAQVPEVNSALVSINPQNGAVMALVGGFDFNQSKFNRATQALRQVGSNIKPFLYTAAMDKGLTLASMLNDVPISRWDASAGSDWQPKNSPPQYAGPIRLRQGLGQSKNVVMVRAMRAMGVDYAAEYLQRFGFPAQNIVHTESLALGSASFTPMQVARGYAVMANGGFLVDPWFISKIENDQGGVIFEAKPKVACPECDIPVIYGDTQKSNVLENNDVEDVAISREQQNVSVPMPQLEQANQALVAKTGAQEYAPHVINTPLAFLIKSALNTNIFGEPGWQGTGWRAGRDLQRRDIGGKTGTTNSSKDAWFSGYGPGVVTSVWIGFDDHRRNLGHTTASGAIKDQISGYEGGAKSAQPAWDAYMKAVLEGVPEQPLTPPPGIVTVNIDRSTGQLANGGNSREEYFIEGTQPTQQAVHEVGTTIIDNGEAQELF
In words: PBP competition assay with Bocillin FL. Type of assay: binding. A digest of the protocol:
(§1)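 E. coli K-12 or P. aeruginosa 1771 grown in BHI at 35°C to A600 ~1.5. Cells in 50 mM phosphate pH 7.0 were French-pressed; membranes pelleted at 150,000 × g. Membranes (10–20 μg protein) were pre-incubated with test compound 10 min at 30°C, then Bocillin FL (100 μM final) 20 min. SDS-PAGE, fluorescence scan. IC50 in μg/ml from ≥8 concentrations versus no-drug control.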

For assay [2], the system named is E. coli. Nature of the assay: Broth microdilution MIC. Conditions: Escherichia coli. Type of assay: cell-based. A digest of the protocol: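 MICs by CLSI broth microdilution in cation-adjusted Mueller-Hinton broth. Strains grown in BHI broth at 35°C: E. coli K-12, P. aeruginosa 1771 and S. aureus ATCC 29213. H. influenzae Rd grown in BHI with Haemophilus test medium supplement (hemin and β-NAD, 15 μg/ml each).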
A general note: Broth dilution looks for growth in wells or tubes with falling amounts of substance.

Assay [3] concerns the target P. aeruginosa PBP1a (Pseudomonas aeruginosa, UniProt Q07806). Nature of the assay: PBP competition assay with Bocillin FL. Type of assay: binding. The method, boiled down:
as §1

Assay [4] addresses T2, E. coli PBP2 (Escherichia coli, UniProt P0AD65).
T2 sequence (P0AD65 1-633): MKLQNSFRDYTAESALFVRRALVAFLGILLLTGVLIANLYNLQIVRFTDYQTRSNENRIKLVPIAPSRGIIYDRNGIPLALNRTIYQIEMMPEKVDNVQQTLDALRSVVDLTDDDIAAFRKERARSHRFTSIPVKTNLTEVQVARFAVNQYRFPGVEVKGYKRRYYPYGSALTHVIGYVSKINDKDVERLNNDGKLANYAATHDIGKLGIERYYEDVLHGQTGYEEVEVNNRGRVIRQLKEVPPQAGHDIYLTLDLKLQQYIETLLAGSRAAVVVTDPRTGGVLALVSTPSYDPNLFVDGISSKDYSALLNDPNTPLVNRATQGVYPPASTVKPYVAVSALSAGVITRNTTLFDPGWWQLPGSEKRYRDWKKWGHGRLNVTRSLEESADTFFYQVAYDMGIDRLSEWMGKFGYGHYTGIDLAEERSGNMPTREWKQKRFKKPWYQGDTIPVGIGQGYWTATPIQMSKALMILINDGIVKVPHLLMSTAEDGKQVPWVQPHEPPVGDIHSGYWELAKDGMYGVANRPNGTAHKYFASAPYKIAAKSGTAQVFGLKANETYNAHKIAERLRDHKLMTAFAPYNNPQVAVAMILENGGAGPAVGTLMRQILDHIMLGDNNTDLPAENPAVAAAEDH
In words: PBP competition assay with Bocillin FL. The assay is classed as binding. A digest of the protocol: as §1

For assay [5], the target named is T3, E. coli PBP1b (Escherichia coli, UniProt P02919).
T3 sequence (P02919 1-844): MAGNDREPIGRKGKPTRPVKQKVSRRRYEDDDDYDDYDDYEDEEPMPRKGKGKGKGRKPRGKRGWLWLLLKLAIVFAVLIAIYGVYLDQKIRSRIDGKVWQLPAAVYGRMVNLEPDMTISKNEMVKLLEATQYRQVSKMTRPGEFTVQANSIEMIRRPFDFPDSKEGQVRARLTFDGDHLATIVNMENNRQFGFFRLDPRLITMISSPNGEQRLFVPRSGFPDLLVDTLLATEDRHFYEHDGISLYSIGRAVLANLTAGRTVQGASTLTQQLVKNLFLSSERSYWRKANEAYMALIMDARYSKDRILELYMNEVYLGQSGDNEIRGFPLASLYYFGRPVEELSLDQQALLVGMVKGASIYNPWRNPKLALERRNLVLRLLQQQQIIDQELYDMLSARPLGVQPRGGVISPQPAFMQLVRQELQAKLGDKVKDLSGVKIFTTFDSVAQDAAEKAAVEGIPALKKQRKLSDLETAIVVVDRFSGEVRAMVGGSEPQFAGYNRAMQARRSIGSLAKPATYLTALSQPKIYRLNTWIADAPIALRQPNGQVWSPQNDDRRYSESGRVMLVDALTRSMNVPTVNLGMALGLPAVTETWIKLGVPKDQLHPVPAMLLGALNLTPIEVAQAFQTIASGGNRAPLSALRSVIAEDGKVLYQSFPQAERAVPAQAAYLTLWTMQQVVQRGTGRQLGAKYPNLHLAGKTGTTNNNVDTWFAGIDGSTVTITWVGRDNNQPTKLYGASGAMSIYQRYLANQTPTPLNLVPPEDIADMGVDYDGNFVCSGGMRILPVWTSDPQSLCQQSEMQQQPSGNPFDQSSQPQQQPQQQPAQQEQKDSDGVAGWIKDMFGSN
In words: PBP competition assay with Bocillin FL. Type of assay: binding. The method, boiled down:
as §1

Experimental findings from article PMC4750707 (Antimicrobial Agents and Chemotherapy, 2016) are described below.

Each structure is given as a SMILES string. Values after ≈ are worked out from the molar mass of the structure shown.

What is called IC50 is the concentration that gives 50% inhibition. A higher IC50 goes with weaker potency. As a reminder, the MIC is the lowest concentration that inhibits growth of the organism. A higher MIC goes with a need for much substance.

Sequence of P. aeruginosa PBP1a (Q07806 whole entry): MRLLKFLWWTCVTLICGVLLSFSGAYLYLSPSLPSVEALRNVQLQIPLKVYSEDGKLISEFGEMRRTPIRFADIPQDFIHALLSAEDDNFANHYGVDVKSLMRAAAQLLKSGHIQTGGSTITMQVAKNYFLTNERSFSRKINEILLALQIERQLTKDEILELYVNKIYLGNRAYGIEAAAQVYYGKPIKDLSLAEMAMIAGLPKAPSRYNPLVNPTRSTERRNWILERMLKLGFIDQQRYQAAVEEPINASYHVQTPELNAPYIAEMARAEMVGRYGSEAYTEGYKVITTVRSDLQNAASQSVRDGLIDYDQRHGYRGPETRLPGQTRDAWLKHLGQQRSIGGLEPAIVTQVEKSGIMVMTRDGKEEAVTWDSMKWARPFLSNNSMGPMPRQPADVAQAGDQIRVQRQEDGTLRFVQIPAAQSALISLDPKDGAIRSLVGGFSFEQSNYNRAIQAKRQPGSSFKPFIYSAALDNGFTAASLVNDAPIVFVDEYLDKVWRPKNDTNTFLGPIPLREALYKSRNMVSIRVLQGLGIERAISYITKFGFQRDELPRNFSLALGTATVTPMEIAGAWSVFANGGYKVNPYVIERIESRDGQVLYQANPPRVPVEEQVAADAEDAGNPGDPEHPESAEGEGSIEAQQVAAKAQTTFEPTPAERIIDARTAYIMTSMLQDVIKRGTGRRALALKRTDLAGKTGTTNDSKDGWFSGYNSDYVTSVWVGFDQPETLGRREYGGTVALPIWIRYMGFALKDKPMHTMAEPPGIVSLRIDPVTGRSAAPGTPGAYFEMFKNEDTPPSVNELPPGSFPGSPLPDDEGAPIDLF

`NC(=O)[C@@H]1CC[C@@H]2CN1C(=O)N2OS(=O)(=O)O` [AVI, avibactam]: the half-inhibitory concentration (IC50) in assay [1] is above 49 µM; in assay [3], above 49 µM; in assay [4], 3.47 µM; in assay [5] it was above 49 µM. The compound further came in with a minimum inhibitory concentration (MIC) in assay [2] of 8 µg/mL (≈ 30.2 µM).
`CC(C)(O/N=C(\C(=O)N[C@@H]1C(=O)N2C(C(=O)[O-])=C(C[n+]3ccccc3)CS[C@H]12)c1csc(N)n1)C(=O)O` [CAZ, ceftazidime]: the IC50 is 27.4 µM in assay [1], 0.348 µM in assay [3], above 45.7 µM in assay [4] and 14.6 µM in assay [5]. In addition, in assay [2], the minimum inhibitory concentration (MIC) was determined as 0.5 µg/mL (≈ 0.915 µM).
The corresponding values for `CC1(C)S[C@@H]2[C@H](/N=C/N3CCCCCC3)C(=O)N2[C@H]1C(=O)O` [MEC, amdinocillin] are above 39.9 µM, above 39.9 µM, 0.0615 µM, above 39.9 µM and 0.06 to 0.1 µg/mL (≈ 0.184 to 0.307 µM).
